Data reported in article PMC4142700 (The Prostate, 2010).
Values joined by “and” are separate entries in the source; they are usually repeats but may differ in a detail not shown here. Equal entries are not always repeated. “Also recorded” adds a separate entry of the source.

Assays:
p62 = p62 protein in peripheral blood mononuclear cells by Western blot; type: in vivo, patients; details: PBMCs, immunoblot, normalized to α-tubulin
Outline: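 PBMCs were collected from six patients at baseline, 4 hr and 24 hr. Extracts were prepared in Laemmli buffer, resolved by SDS–PAGE and transferred to PVDF. Blots were probed for p62 and α-tubulin, then detected with HRP secondary antibody and ECL. Scanned bands were quantified by optical density, and p62 was normalized to α-tubulin.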

prostate cancer cells = details: cited from earlier work
[1] = test system: castrate-resistant prostate cancer (CRPC); test: Clinical outcome; type: in vivo, patients
Outline: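 Oral 2DG, aqueous solution formulated at 100 mg/ml in water, given daily on days 1–14 of 21-day cycles. Dose cohorts were 30, 45 and 60 mg/kg. Each dose was given 1 hr before breakfast, followed by a ~50 ml water rinse of the dosing container. Patients with CRPC were followed for PSA and radiographic disease status across cycles.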

FDG uptake = test: FDG-PET imaging at baseline and day 2: effect of 2DG on FDG uptake; type: in vivo, patients
Outline: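 FDG-PET scans were taken at baseline, cycle 1 day 2 and cycle 2 day 15, with 2DG given orally on days 1–14 of 21-day cycles. FDG uptake was expressed as SUV at a selected tumor site divided by liver SUV, with liver serving as the control. Baseline and day 2 ratios were compared in nine patients.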

[2] = Pharmacokinetics of 2DG in plasma; type: in vivo, patients
Outline: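 Blood samples (5 ml each) were drawn predose, hourly to 6 hr after oral 2DG on cycle 1 day 1, at 24 and 48 hr after cycle 1 day 1, and again on cycle 2 day 1. Plasma extracts were derivatized to 2-aminobenzoic acid derivatives, and 2DG was quantified by HPLC with fluorometric detection.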

[3] = type: in vivo, patients
[4] = cycle 1, 30 mg/kg/day oral, n = 3, mean ± SD
[5] = cycle 1, 45 mg/kg/day oral, n = 4, mean ± SD
[6] = cycle 1, 60 mg/kg/day oral, n = 4, mean ± SD
[7] = cycle 2, 30 mg/kg/day oral, n = 3, mean ± SD
[8] = cycle 2, 45 mg/kg/day oral, n = 4, mean ± SD
[9] = cycle 2, 60 mg/kg/day oral, n = 4, mean ± SD

O=CC[C@@H](O)[C@H](O)[C@H](O)CO [2DG, 2-deoxyglucose]
patients with a decrease in p62 level at 24 hr (p62): Five of six
effect in prostate cancer cell lines (prostate cancer cells; autophagy a mechanism of resistance): cytotoxic effect
effect on prostate cancer cells (prostate cancer cells; preclinical studies): cytotoxic
cycles on study with radiographically stable disease ([1]; individual patients with CRPC): 8 cycles and 12 cycles and 21 cycles
declines in PSA ([1]; seven patients with prostate cancer who completed study therapy): no declines
patients with decreased FDG uptake by day 2 of therapy (FDG uptake; FDG-PET, dose level 2 or 3): Five of eight and five
Day 2 SUV (ratio site/liver) (FDG uptake; patient 5, lung, dose level 2, chest, baseline 6.3): 11.6
Day 2 SUV (ratio site/liver) (FDG uptake; patient 6, cervical, dose level 2, mediastinum, baseline 4.3): 2
Day 2 SUV (ratio site/liver) (FDG uptake; patient 7, prostate, dose level 3, L1 vertebral body, baseline 1.2): 1
Day 2 SUV (ratio site/liver) (FDG uptake; patient 8, prostate, dose level 3, ischium, baseline 2.8): 2.0
Day 2 SUV (ratio site/liver) (FDG uptake; patient 11, prostate, dose level 2, ilium, baseline 3.8): 3
AUC [2, 4]: 821.2±236.2 μmol/Lhr
Clearance [2, 4]: 232.0 ± 63.8 mL/h
Cmax [2, 4]: 277 ± 18.6 µM
AUC [2, 5]: 1107.7±213.3 μmol/Lhr
Clearance [2, 5]: 243.3 ± 49.4 mL/h
Cmax [2, 5]: 449 ± 168 µM
AUC [2, 6]: 2086.2±743.2 μmol/Lhr
Clearance [2, 6]: 185.0 ± 52.6 mL/h
AUC [2, 7]: 751.3 ± 181.7 μmol/Lhr
Clearance [2, 7]: 246.3 ± 56.6 mL/h
AUC [2, 8]: 1087.1 ± 441.8 μmol/Lhr
Clearance [2, 8]: 270.4 ± 126.4 mL/h
AUC [2, 9]: 1226.9 ± 571.2 μmol/Lhr
Clearance [2, 9]: 314.9 ± 108.7 mL/h
dose dependence of pharmacokinetics ([2]; dose levels 30, 45 and 60 mg/kg): linear pharmacokinetics; also recorded: linear with dose level
Cmax ([2]; human, plasma, po, 30 mg/kg, Cmax, dose level 30 mg/kg oral): 45 µg/mL
Cmax ([2]; human, plasma, po, 45 mg/kg, Cmax, dose level 45 mg/kg oral): 73.7 µg/mL
Cmax ([2]; human, plasma, po, 60 mg/kg, Cmax, dose level 60 mg/kg oral): 122 µg/mL
blood concentrations reached ([2]; single agent, highest concentrations reached in this study): 700 µM
dose-limiting toxicity ([3]; human, in vivo, 60 mg/kg, 3 weeks): grade 3 asymptomatic QTc prolongation
patients with grade 2 fatigue ([3]; in vivo): three
tolerability ([3]; in vivo, 45 mg/kg): well tolerated
QT interval ([3]; in vivo, 60 mg/kg): prolonged
recommended phase II dose ([3]; oral, days 1–14 of a 21-day cycle): 45 mg/kg
